Experiment [1] has as its target full-length TDP1 (Homo sapiens, UniProt Q9NUW8). Briefly: TDP1 gel-based fluorescence assay in vitro. The class given is biochemical.
For experiment [2], the target named is T1, full-length TDP2 (Homo sapiens, UniProt O95551).
T1 sequence (O95551 1-362): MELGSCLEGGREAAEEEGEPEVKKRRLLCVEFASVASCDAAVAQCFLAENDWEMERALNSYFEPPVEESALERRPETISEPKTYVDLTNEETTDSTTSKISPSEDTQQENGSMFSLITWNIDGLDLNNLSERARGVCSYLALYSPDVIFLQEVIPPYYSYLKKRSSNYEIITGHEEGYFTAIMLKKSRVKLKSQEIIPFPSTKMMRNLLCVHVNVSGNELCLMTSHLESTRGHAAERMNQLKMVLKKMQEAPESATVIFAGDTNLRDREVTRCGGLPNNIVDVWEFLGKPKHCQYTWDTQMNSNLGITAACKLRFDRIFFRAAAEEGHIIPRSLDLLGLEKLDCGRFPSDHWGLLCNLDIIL
As to the kind of experiment: TDP2 gel-based fluorescence assay in vitro. Conditions: ratio of IC50 values of TDP2 vs. TDP1. It is filed as biochemical.

Experiment [3] has as its system HCT116 cell line. Briefly: Synergy assay with camptothecin. It is filed as cell-based, human. Conditions: HCT116, compound at 10 μM, 72 h cell viability. The procedure, abridged: (§1)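 HCT116 colon or U2OS osteosarcoma cells were seeded at 2 × 10³ cells per well and cultured for 72 h in medium containing the test compound together with camptothecin. Viability was read by CellTiter-Glo luminescence, and synergy was judged from these viability data.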

Experiment [4] deals with TDP1 in HCT116 cell line (Homo sapiens, UniProt Q9NUW8). Briefly: Western blot for TDP1 degradation. It is filed as cell-based. Conditions: 5h 10 μM within 6 h, 5h 0.1-100 μM and 5i 10, 100 μM within 24 h.
Chain of TDP1 in HCT116 cell line (Q9NUW8 whole entry): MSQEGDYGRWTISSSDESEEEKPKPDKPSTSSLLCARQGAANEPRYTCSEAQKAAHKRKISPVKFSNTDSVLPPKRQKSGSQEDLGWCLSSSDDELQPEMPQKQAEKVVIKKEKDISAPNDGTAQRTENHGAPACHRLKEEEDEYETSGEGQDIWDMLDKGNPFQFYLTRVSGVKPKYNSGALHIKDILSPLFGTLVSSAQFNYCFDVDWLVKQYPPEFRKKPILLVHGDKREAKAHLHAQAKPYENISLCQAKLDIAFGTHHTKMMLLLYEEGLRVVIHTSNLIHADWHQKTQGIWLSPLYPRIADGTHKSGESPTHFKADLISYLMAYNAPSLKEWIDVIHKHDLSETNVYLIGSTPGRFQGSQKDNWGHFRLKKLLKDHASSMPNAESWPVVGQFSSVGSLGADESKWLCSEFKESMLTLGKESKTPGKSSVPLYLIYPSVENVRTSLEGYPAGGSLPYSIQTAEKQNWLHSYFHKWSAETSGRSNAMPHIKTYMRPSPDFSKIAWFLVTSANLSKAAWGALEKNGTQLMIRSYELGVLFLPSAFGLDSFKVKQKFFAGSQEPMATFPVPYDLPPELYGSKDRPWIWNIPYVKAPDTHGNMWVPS
In experiment [5] the test system is U2OS cell line. As to the kind of experiment: Synergy assay with camptothecin. The class given is cell-based, human. Conditions: compound at 10 μM, 72 h cell viability. The procedure, abridged:
as §1

The source of these data is PMC11843577 (RSC Medicinal Chemistry, 2025).

Chain of full-length TDP1 (Q9NUW8 whole entry): as above

Turning to `O=C(COc1cccc2c1C(=O)N(C1CCC(=O)NC1=O)C2=O)NCCCCn1cc(COc2ccc(-c3nc4cc(-c5ccccc5)ccn4c3Nc3ccc(C(=O)O)cc3)cc2)nn1` (stereo not shown) [Compound 5d, 4-((2-(4-((1-(4-(2-((2-(2,6-Dioxopiperidin-3-yl)-1,3-dioxoisoindolin-4-yl)oxy)acetamido)butyl)-1H-1,2,3-triazol-4-yl)methoxy)phenyl)-7-phenylimidazo[1,2-a]pyridin-3-yl)amino)benzoic acid], the “TDP1 IC50” value in experiment [1] is “did not show TDP1 inhibitory potency within the range tested”. For the compound `O=C1CCC(N2C(=O)c3cccc(NCCc4cn(Cc5ccc(-c6nc7cc(-c8ccccc8)ccn7c6Nc6ccc(C(=O)O)cc6)cc5)nn4)c3C2=O)C(=O)N1` (stereo not shown) [Compound 5j, 4-((2-(4-((4-(2-((2-(2,6-Dioxopiperidin-3-yl)-1,3-dioxoisoindolin-4-yl)amino)ethyl)-1H-1,2,3-triazol-1-yl)methyl)phenyl)-7-phenylimidazo[1,2-a]pyridin-3-yl)amino)benzoic acid], the TDP1 selectivity in experiment [2] was determined as 1.4.

In the case of `Cc1ncsc1-c1ccc(CNC(=O)[C@@H]2C[C@@H](O)CN2C(=O)[C@@H](NC(=O)COCCOCCOCCOCCn2cc(COc3ccc(-c4nc5cc(-c6ccccc6)ccn5c4Nc4ccc(C(=O)O)cc4)cc3)nn2)C(C)(C)C)cc1` [Compound 5c, 4-((2-(4-((1-((S)-16-((2S,4R)-4-Hydroxy-2-((4-(4-methylthiazol-5-yl)benzyl)carbamoyl)pyrrolidine-1-carbonyl)-17,17-dimethyl-14-oxo-3,6,9,12-tetraoxa-15-azaoctadecyl)-1H-1,2,3-triazol-4-yl)methoxy)phenyl)-7-phenylimidazo[1,2-a]pyridin-3-yl)amino)benzoic acid], in experiment [1], the “TDP1 IC50” value is reported as “failed to exhibit TDP1 inhibitory potency within the range tested”.

On to `O=C(COc1cccc2c1C(=O)N(C1CCC(=O)NC1=O)C2=O)NCCCCn1cc(-c2ccc(-c3nc4ccccn4c3Nc3ccc(C(=O)O)cc3)cc2)nn1` (stereo not shown) [Compound 5g, 4-((2-(4-(1-(4-(2-((2-(2,6-Dioxopiperidin-3-yl)-1,3-dioxoisoindolin-4-yl)oxy)acetamido)butyl)-1H-1,2,3-triazol-4-yl)phenyl)imidazo[1,2-a]pyridin-3-yl)amino)benzoic acid], for which the “TDP1 IC50” value in experiment [1] is “did not show TDP1 inhibitory potency within the range tested”. Turning to `O=C(COc1cccc2c1C(=O)N(C1CCC(=O)NC1=O)C2=O)NCCCCn1cc(COc2ccc(-c3nc4ccccn4c3Nc3ccc(C(=O)O)cc3)cc2)nn1` (stereo not shown) [Compound 5e, 4-((2-(4-((1-(4-(2-((2-(2,6-Dioxopiperidin-3-yl)-1,3-dioxoisoindolin-4-yl)oxy)acetamido)butyl)-1H-1,2,3-triazol-4-yl)methoxy)phenyl)imidazo[1,2-a]pyridin-3-yl)amino)benzoic acid], the “TDP1 IC50” value in experiment [1] is listed as “did not show TDP1 inhibitory potency within the range tested”.

In the case of `Cc1ncsc1-c1ccc(CNC(=O)[C@@H]2C[C@@H](O)CN2C(=O)[C@@H](NC(=O)COCCOCCOCCn2cc(COc3ccc(-c4nc5cc(-c6ccccc6)ccn5c4Nc4ccc(C(=O)O)cc4)cc3)nn2)C(C)(C)C)cc1` [Compound 5b, 4-((2-(4-((1-((S)-13-((2S,4R)-4-Hydroxy-2-((4-(4-methylthiazol-5-yl)benzyl)carbamoyl)pyrrolidine-1-carbonyl)-14,14-dimethyl-11-oxo-3,6,9-trioxa-12-azapentadecyl)-1H-1,2,3-triazol-4-yl)methoxy)phenyl)-7-phenylimidazo[1,2-a]pyridin-3-yl)amino)benzoic acid], in experiment [1], the “TDP1 IC50” value is listed as “failed to exhibit TDP1 inhibitory potency within the range tested”. For `O=C1CCC(N2C(=O)c3cccc(NCc4cn(Cc5ccc(-c6nc7cc(-c8ccccc8)ccn7c6Nc6ccc(C(=O)O)cc6)cc5)nn4)c3C2=O)C(=O)N1` (stereo not shown) [Compound 5h, 4-((2-(4-((4-(((2-(2,6-Dioxopiperidin-3-yl)-1,3-dioxoisoindolin-4-yl)amino)methyl)-1H-1,2,3-triazol-1-yl)methyl)phenyl)-7-phenylimidazo[1,2-a]pyridin-3-yl)amino)benzoic acid], the “Synergy in combination with TOP1 inhibitor camptothecin (CPT)” value in experiment [3] and in experiment [5] was “failed to show synergy” throughout. Also, in experiment [4], the “TDP1 degradation compared with GAPDH” value was “unable to observe degradation effects”. As to `CN(Cc1cn(Cc2ccc(-c3nc4cc(-c5ccccc5)ccn4c3Nc3ccc(C(=O)O)cc3)cc2)nn1)c1cccc2c1C(=O)N(C1CCC(=O)NC1=O)C2=O` (stereo not shown) [Compound 5i, 4-((2-(4-((4-(((2-(2,6-Dioxopiperidin-3-yl)-1,3-dioxoisoindolin-4-yl)(methyl)amino)methyl)-1H-1,2,3-triazol-1-yl)methyl)phenyl)-7-phenylimidazo[1,2-a]pyridin-3-yl)amino)benzoic acid], the “TDP1 degradation compared with GAPDH” value in experiment [4] was “unable to observe degradation effects”.
